This excerpt belongs to a sample that is enriched for hits.
T cruzi inh: T. cruzi replication inhibition | AID 1885 | inhibition, % (concentration not given with the values) | T. cruzi beta-gal in NIH3T3, luminescence, 90 h | 300,000 compounds, 1.4% hits;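 active = mean inhibition across valid replicates above about 55%, limit read from the data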;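 also: signal also drops with host cell toxicity which is not excluded here; 0% = plate median of DMSO wells and 100% = zero luminescence signal; higher percent means less beta-gal luminescence so fewer parasites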
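System – NIH/3T3 host cells with β-galactosidase reporter T. cruzi · Doses – single 50 nL compound addition per well in DMSO · Reagent – 5000 T. cruzi trypomastigotes/well · Medium – Low-serum DMEM with 2% FBS · Timing – ≥90 h infection period, 3 h prior cell attachment · Evaluation – parasite load inhibition, % · Technique – GalScreen luminescence, 60 min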
MPTP block: inhibitors of mitochondrial permeability transition pore; isolated mouse mitochondria, Ca2+ swelling absorbance, 30 min; inhibition, % at 10 µM; 360,000 compounds, 1.4% hits; AID 602449;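 active = inhibition of 50% or more, scaled per plate between neutral and stimulator controls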;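 also: 0% = DMSO wells given calcium and 100% = 1 mM EGTA wells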
Hep lipid drop: modulators of hepatic lipid droplet formation; AML12 mouse hepatocytes, oleate lipid droplets, BODIPY imaging; inhibition, % at 6.5 µM; 240,000 compounds, 0.4% hits;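 active = lipid droplet intensity inhibited by at least 50%, with more than 500 cells counted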
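Material – AML12 mouse liver cells · Also added – oleate loading, 100 µM · Compound dosing – 6.5 µM single-point dosing · Times – overnight treatment with compound plus oleate · Measured by – fluorescence imaging, 20x objective, two fields per well · Read-out – percent inhibition of filter-corrected integrated lipid droplet intensity per well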
Redox H2O2 prof: compounds producing H2O2 with reducing agent – biochemical, NIH compound library profiling, artefact control for MLSCN library redox annotation, primary screen. activation, % at 10 µM. DTT-dependent redox cycling H2O2, phenol red/HRP absorbance; 100% = 100 µM peroxide control, 0% = buffer. 200,000 compounds, 0.03% hits;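 active = activation of at least 50% relative to the plate's high and low controls in the primary single-dose screen; inactive = activation below 50%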;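 also: compound incubated with DTT at 0.8 mM final as the reducing agent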
L major viab: reduces viability of Leishmania major promastigotes; AID 1063; inhibition, % at 10 µM; resazurin fluorescence viability; 200,000 compounds, 9% hits; in the data active = inhibition above about 50%;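 also: promastigotes grown with compound for 44 hours at 28 °C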
* = called active by the depositor; ? = inconclusive; nt = not tested or not shown.

SMILES	T cruzi inh	MPTP block	Hep lipid drop	Redox H2O2 prof	L major viab
CC(C)(C)c1ccccc1OCCCCCn1ccnc1	61*	16	-19	0	95*
N#CC1=C(N)SC(N)=C(C#N)C1c1ccc(C(F)(F)F)cc1	-13	nt	-3	1	-5
OCCC1CN(Cc2cc3c(cc2Cl)OCO3)CCN1Cc1ccccc1 (centres undefined)	59*	1	-2	-1	9
O=C(N/N=C/c1ccc(Cl)cc1)c1sccc1OCc1ccc(F)cc1	29	3	?	1	85*
CC(/C=N/Nc1nc(C)cc(C)n1)=C\c1ccc(C(C)C)cc1	-5	2	2	0	0
COC(=O)c1cc(NC(=O)Cc2ccc(OC)c(OC)c2)cc(C(=O)OC)c1	10	-1	nt	1	2
COc1ccc(C(=O)Nc2ccc(O)c3ccccc23)cc1OC	-3	-1	nt	nt	nt
Cc1ncc([N+](=O)[O-])n1CC(=O)NC1CCCCC1	-10	1	-7	0	83*
CCOC(=O)c1cc2c(=O)n3cccc(C)c3nc2n(C)c1=N	nt	nt	nt	0	98*
COc1cc(OC)c(OC)cc1CN1CCN(Cc2ccc(SC)cc2)CC1	28	2	10	-1	95*
CCOc1ccc(N(CC(=O)N2CCOCC2)S(=O)(=O)c2ccc(Cl)cc2)cc1	9	1	0	nt	nt
CC1(C)Cc2ccccc2C(/C(=N/O)C(N)=O)=N1	-5	-1	nt	-1	61*
CCn1c2ccccc2c2cc(CN3CCN(S(C)(=O)=O)CC3)ccc21	29	0	-5	0	68*
COC(C[C@H](O)[C@@H](C)[C@H](O)COCc1ccccc1)OC	nt	-2	-1	nt	nt
OC1(c2cccc(C(F)(F)F)c2)CCN(Cc2nc(-c3cnccn3)no2)CC1	4	0	2	0	78*
O=C(Cn1c(=O)oc2cc(S(=O)(=O)N3CCCC3)ccc21)N1CCN(c2ccccn2)CC1	-3	-1	-4	-3	100*
Cc1ccc(CN2CCN(C3CCOCC3)CC2CCO)cc1 (centres undefined)	5	-2	7	0	62*
CN(C)c1nc(N)c([N+](=O)[O-])c(NCCO)n1	-3	1	-2	0	-6
CC(C)[C@H](NS(=O)(=O)c1cccc(Cl)c1)C(=O)OCC(=O)NC(=O)CN1CCCC1=O	nt	0	nt	nt	nt
CCOC(=O)c1cc2c(=O)n3ccccc3nc2n(CCOC)c1=NC(=O)c1c(-c2c(F)cccc2Cl)noc1C	nt	1	2	0	67*
COc1cc(C(=O)OC(C)C(=O)Nc2ccc3c(c2)OCO3)ccc1OCc1c(C)noc1C (centres undefined)	-10	5	nt	2	-1
CC(C)CC(=O)/C(=C/c1ccc(N(C)C)cc1)n1cncn1	-12	1	2	nt	nt
Cc1cc([N+](=O)[O-])nn1CC(=O)Nc1nccs1	-2	0	-11	0	47
O=S(=O)(c1ccc(OCC(O)CNCc2ccco2)c(Cl)c1)N1CCOCC1 (centres undefined)	10	1	nt	0	-4
OCCC1CN(Cc2cccc(-c3ccco3)c2)CCN1Cc1ccsc1 (centres undefined)	34	2	-19	1	85*
SMILES	T cruzi inh	MPTP block	Hep lipid drop	Redox H2O2 prof	L major viab
Cc1ccc(Cn2c([N+](=O)[O-])cnc2C)cc1	-5	0	-32	0	-7
N=c1n(CCCOc2ccccc2Cl)c2ccccc2n1CC(N)=O	-16	0	3	nt	nt
COc1ccccc1CN1C[C@@H]2C[C@@H](c3[nH]c4c(C)cccc4c3C)N3CCC[C@@]23C1=O	36	0	-24	-1	53*
Cc1ccccc1NC(=O)CSc1nnc(NC(=O)c2ccco2)s1	1	0	-2	nt	nt
O=[N+]([O-])c1cc2c(cc1/C=N/Nc1nc(N3CCCC3)nc(N3CCCC3)n1)OCO2	14	0	-18	0	76*
C#CCNC(=O)C[C@@H]1C[C@@]2(C(=O)OC)CC(C)(C)CC=C2N(Cc2ccccc2)C1=O	nt	1	nt	nt	nt
C=CCNCCCCOc1c(Cl)cc(C)cc1Br	12	-2	nt	2	99*
Cc1cc(N2CCCCC2)nc2ccc(NC(=O)c3ccc(Br)o3)cc12	26	3	8	0	94*
COc1ccc(-n2nc([N+](=O)[O-])c(=NCCc3cccc(C)c3)n2O)cc1	63*	2	3	0	81*
CCOc1ccccc1NC1=C(Cl)C(=O)N(c2ccccc2)C1=O	-27	-2	24	0	-4
